A short description of experiment [1]: inhibitors of TNFa-induced NFkB p65 translocation, primary screen, imaging, HUVEC, MLSMR starter and 10KST1 sets (AID 438;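 active = inhibition above 20% together with a positive visual image hit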;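 also: compound added about 3h40 before a 20 min TNFalpha stimulation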;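 as to inhibition: signal is the nuclear over cytoplasmic p65 intensity ratio per well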). To be noted: HUVEC TNFa-induced p65 nuclear translocation; cell count: measured here: nuclei count (cytotoxicity indicator), at 2.08 µM; inhibition: at 2 µM, stronger effect = higher value, 0% TNFa-plus-vehicle, 100% no-TNFa wells.
Experiment [2] can be described thus: endothelial E-selectin expression blockers – imaging, HUVEC, immunofluorescence, MLSMR starter and 10KST1 sets, primary screen (AID 487;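 active = visually confirmed hit in the image check and inhibition above 20%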;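 as to inhibition: signal is fraction of cell area covered by stained E-selectin grains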;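 as to nuclei count: 100% = median nuclei count of all wells on the same plate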). To be noted: HUVEC TNFalpha-induced E-selectin immunofluorescence imaging, at 2 µM; inhibition: stronger effect = higher value; nuclei count: measured here: cell number, toxicity.
A short description of experiment [3]: Primary imaging screen for DUSP6 inhibitors that restore phospho-Erk in transfected HeLa cells, chemical complementation (AID 609).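 As to inhibition: phospho-Erk level distribution per well compared with pooled transfected vehicle control wells.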 To be noted: HeLa MKP-3 transfected, phospho-Erk imaging KS statistic, at 10 µM, cells stimulated with TPA for 15 min.
Experiment [4] concerns the target Dual specificity protein phosphatase 6 (Homo sapiens) (UniProt Q16828). The description is as above. To be noted: HeLa MKP-3 transfected, phospho-Erk imaging KS statistic; at 10 µM; stronger effect = higher value; cells stimulated with TPA for 15 min.
For experiment [5], the target named is Voltage-gated potassium channel subunit beta-2 (Rattus norvegicus) (UniProt P62483). Briefly: inhibitors of rat Kvbeta2 reductase activity – biochemical, NADPH fluorescence, primary screen (AID 622;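 active = fluorescence slope higher than the sample average by over 3 SD, cut at about -0.22 in these data, passing the limit was not always enough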;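 also: slope of raw intensity against log time taken from 70 to 1610 s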). To be noted: recombinant KvBeta, 4-cyanobenzaldehyde reduction, at 10 µM, stronger effect = higher value.
The target is the same in experiment [6]. Briefly: enhancers of rat Kvbeta2 NADPH turnover – biochemical, NADPH fluorescence, primary screen (AID 623;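 active = NADPH fluorescence slope more negative than the mean of all samples by about 3 SD, 99.7% confidence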;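 also: fluorescence intensity change per second fitted from 20 to 320 s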). Particulars: Recombinant KvBeta, NADPH fluorescence decrease slope, 10 min; at 10 µM; stronger effect = lower value.
The target in experiment [7] is Alpha-2C adrenergic receptor (Homo sapiens) (UniProt P18825). Briefly: compounds altering alpha2C-coupled GIRK flux – cell-based, HEK293 alpha2C/GIRK1/2, thallium flux, primary screen (AID 624;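 active = fluorescence slope after compound addition differing from the mean of all screened samples at 99.7% confidence, in either direction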;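 also: slope of fluorescence ratio to pre-addition baseline per second over 15 to 24 s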). Particulars: thallium flux BTC fluorescence, at 10 µM, actives lie on both sides.
Experiment [8] is described as follows: inhibitors of larval lipid processing in zebrafish, primary screen, whole organism, PED6 fluorescence, gall bladder and intestine (AID 686;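 active = a full or partial loss of lipid-probe fluorescence in the fish gall bladder, intestine or both, judged by eye; inactive = no fluorescence loss, or compound toxic to the fish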;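 also: larvae 5 to 7 days old with five fish per well; signal comes from phospholipase A2 cleavage of quenched PED6 carried via bile; overnight exposure to compound and PED6 before scoring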). Particulars: Zebrafish larvae PED6 lipid processing, fluorescence scoring; screened at 20 µM (by protocol). The method, boiled down:
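Test system – live zebrafish larvae aged 5-7 days, whole organism · Buffer or medium – E3 fish medium · Reagent – quenched phospholipase substrate PED6, 100 nM final, ingested by larvae · Doses – 20 µM single dose · Incubation – overnight compound and PED6 incubation · Technique – visual fluorescence microscopy scoring of gall bladder, gut · Read-out basis – visual per-well fluorescence inhibition score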

The nature of experiment [9]: loss of swimming-algae plug formation – whole organism, Chlamydomonas reinhardtii, WT vs cilia-less mutant, absorbance, 96-well, primary screen (AID 463189;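 active = inhibition at or above 50% relative to wild type and mutant plate controls; inactive = inhibition below 50%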;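 also: 0% = wild type cc124 cells in DMSO and 100% = ciliumless bld1 mutant cells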). To be noted: Chlamydomonas reinhardtii gravitaxis, OD600 absorbance, 2 days; at 10 µM; stronger effect = higher value.
Setting [10] is: measured here: cell density z-score.
The mark [11] stands for this setting: measured here: nuclear c-Myc green intensity z-score.
[12] abbreviates: measured here: nuclear pErk red intensity z-score, stronger effect = higher value.

The source made the active and inactive calls.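 The calls were made as follows, unless noted: active = compounds giving at least 50% inhibition in the cell-based MKP-3 phosphatase rescue imaging test; inactive = the rest.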

This note sets out measurements from PubChem BioAssay.

Voltage-gated potassium channel subunit beta-2 (Rattus norvegicus), sequence (P62483 whole entry, looked up): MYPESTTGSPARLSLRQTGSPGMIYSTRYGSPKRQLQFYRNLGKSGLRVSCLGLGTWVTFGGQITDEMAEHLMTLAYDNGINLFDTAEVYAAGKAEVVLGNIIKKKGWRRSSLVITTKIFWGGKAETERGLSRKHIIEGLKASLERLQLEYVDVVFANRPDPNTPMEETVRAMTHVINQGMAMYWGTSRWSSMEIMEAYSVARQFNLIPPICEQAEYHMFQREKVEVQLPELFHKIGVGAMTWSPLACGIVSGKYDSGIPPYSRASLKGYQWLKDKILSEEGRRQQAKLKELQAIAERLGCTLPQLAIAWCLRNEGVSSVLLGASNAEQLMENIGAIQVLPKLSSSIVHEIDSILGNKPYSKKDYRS
Alpha-2C adrenergic receptor (Homo sapiens), sequence (P18825 whole entry, looked up): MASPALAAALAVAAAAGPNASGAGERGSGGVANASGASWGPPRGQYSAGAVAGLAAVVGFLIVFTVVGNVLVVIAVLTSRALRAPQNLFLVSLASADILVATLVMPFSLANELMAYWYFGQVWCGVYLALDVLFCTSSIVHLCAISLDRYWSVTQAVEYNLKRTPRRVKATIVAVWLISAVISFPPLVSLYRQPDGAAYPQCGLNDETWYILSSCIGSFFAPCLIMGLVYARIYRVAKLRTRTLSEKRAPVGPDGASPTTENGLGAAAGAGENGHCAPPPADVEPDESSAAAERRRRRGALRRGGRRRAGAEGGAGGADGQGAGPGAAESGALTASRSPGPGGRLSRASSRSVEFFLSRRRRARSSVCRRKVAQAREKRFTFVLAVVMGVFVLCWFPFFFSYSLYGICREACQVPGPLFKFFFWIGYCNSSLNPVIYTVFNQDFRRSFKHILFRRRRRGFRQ
Dual specificity protein phosphatase 6 (Homo sapiens), sequence (Q16828 whole entry, looked up): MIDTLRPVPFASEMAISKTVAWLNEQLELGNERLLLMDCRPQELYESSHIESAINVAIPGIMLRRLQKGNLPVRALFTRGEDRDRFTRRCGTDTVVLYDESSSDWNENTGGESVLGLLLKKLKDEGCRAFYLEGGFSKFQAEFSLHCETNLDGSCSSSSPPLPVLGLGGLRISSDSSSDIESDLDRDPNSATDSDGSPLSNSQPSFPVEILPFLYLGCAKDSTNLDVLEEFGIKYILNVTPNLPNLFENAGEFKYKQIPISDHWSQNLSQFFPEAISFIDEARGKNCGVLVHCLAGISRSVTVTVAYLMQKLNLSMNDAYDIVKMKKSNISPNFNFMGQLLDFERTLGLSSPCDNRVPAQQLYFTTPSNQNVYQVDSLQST

In the case of `CC(NC(=O)OC(C)(C)C)C(=O)Oc1ccc2ccc(=O)oc2c1` (centres undefined), the cell count in experiment [1] stood at 566. In addition, the inhibition in [1] was -16.8% (inactive); in experiment [2], -178% (inactive); in experiment [4], 28.6% (inactive); in experiment [9] it was 1.2% (inactive). In addition, the nuclei count in [2] amounted to 183%. Also, the z-score was 0.378 in experiment [3] (setting [10]), 1.02 in experiment [3] (setting [11]) and -0.959 in experiment [3] (setting [12]). For the same compound, the fluorescence slope in experiment [5] was -0.0856 (inactive). For the same compound, in experiment [6], the NADPH fluorescence slope was -1.3e-05 (inactive). In addition, in experiment [7], the slope was 0.00547 (inactive). Also, the outcome in [8] was inactive.

`COc1cccc(C2C(C#N)=C(N)Oc3cc(C)[nH]c(=O)c32)c1OC` (centres undefined): in experiment [1], the cell count turned out to be 508. Also, the inhibition in experiment [1] is -31.3% (inactive); in experiment [2], -89.8% (inactive); in experiment [4], -2.47% (inactive); in experiment [9] it was 9.96% (inactive). Besides, the nuclei count in experiment [2] was 158%. Further, the z-score in experiment [3] (setting [10]) is -0.315; in experiment [3] (setting [11]) it was -0.918; in experiment [3] (setting [12]), -0.838. In addition, in experiment [5], the fluorescence slope was -0.524 (inactive). The NADPH fluorescence slope in experiment [6] is -4.3e-05 (inactive). Moreover, the slope in experiment [7] is 0.00584 (inactive). In experiment [8], the outcome was inactive.

As to `N/C(CCN1CCCCC1)=N/O`, in experiment [1], the cell count came to 582. Further, the inhibition was -29.9% (inactive) in [1], 25.5% (inactive) in experiment [2], -4.27% (inactive) in experiment [4] and 12.2% (inactive) in experiment [9]. The same compound displayed a nuclei count in experiment [2] of 169%. Further, the z-score is 0.685 in experiment [3] (setting [10]), -0.291 in [3] (setting [11]) and -0.968 in experiment [3] (setting [12]). Also, the fluorescence slope in [5] was -0.418 (inactive). The NADPH fluorescence slope in experiment [6] was -9.2e-06 (inactive). The slope in experiment [7] was 0.00552 (inactive). Further, the compound was classed as inactive in [8].

Take `Cc1ccnc(N2CCN(c3cc(C)c(C#N)c4nc5ccccc5n34)CC2)c1`: in experiment [1], the cell count came to 572. The inhibition was 7.2% (inactive) in experiment [1], -151% (inactive) in [2], 13.9% (inactive) in experiment [4] and -4.75% (inactive) in experiment [9]. This compound also came in with a nuclei count in experiment [2] of 125%. In addition, the z-score is 0.222 in experiment [3] (setting [10]), 0.0486 in experiment [3] (setting [11]) and -0.157 in [3] (setting [12]). Moreover, the fluorescence slope in experiment [5] was -0.408 (inactive). The NADPH fluorescence slope in [6] is -8.8e-06 (inactive). For the same compound, in [7], the slope was 0.00554 (inactive). Besides, in experiment [8], the compound was called inactive.

With `CN(C)c1ccc(C=NCCC2(O)CCOC(C)(C)C2)cc1` (centres undefined), the cell count in [1] was 326. For the same compound, the inhibition is -27% (inactive) in experiment [1], -218% (inactive) in [2], 8.76% (inactive) in experiment [4] and -4.27% (inactive) in experiment [9]. Also, in experiment [2], the nuclei count came to 173%. Also, the z-score in experiment [3] (setting [10]) is -0.673; in [3] (setting [11]) it was -1.17; in experiment [3] (setting [12]), -0.362. Also, in experiment [5], the fluorescence slope is -0.416 (inactive). Also, the NADPH fluorescence slope in [6] is -0.000167 (inactive). Besides, the slope in experiment [7] is 0.00576 (inactive). Also, the outcome in experiment [8] was inactive.

For `COc1ccccc1OCC(=O)Nc1ccc(S(=O)(=O)Nc2cc(C)nc(C)n2)cc1`, the cell count in [1] was 571. Also, the inhibition in experiment [1] was -6.6% (inactive); in experiment [2] it was 3% (inactive); in [4] it was 4.25% (inactive); in [9], -4.91% (inactive). Also, in [2], the nuclei count came to 159%. Further, the values for the z-score in experiment [3] (setting [10]), in experiment [3] (setting [11]) and in experiment [3] (setting [12]) were 0.333, 1.18 and -0.662, respectively. Also, the fluorescence slope in [5] was -0.303 (inactive). Further, the NADPH fluorescence slope in experiment [6] is 1.9e-05 (inactive). Further, in experiment [7], the slope is 0.0043 (inactive). The outcome in experiment [8] was inactive.

`COCc1cc(C)nc(N)c1C#N`: in experiment [1], the cell count was found to be 606. In addition, the inhibition in experiment [1] was 5.8% (inactive); in experiment [2], -20.1% (inactive); in experiment [4], 16.1% (inactive); in [9] it was -2% (inactive). The same compound showed a nuclei count in experiment [2] of 136%. For the same compound, the z-score was 0.714 in experiment [3] (setting [10]), -1.4 in experiment [3] (setting [11]) and 1.43 in [3] (setting [12]). Further, in experiment [5], the fluorescence slope was -0.219 (inactive). Further, the NADPH fluorescence slope in experiment [6] was 9.7e-06 (inactive). Also, the slope in experiment [7] is 0.00554 (inactive). Moreover, the outcome in [8] was inactive.

As for `COc1ccc(-c2cn3ccsc3n2)cc1`, the cell count in experiment [1] was 536. In addition, the inhibition in experiment [1] is -3% (inactive); in experiment [2], -235% (inactive); in experiment [4], -8.95% (inactive); in [9], -19.1% (inactive). In experiment [2], this compound displayed a nuclei count of 197%. For the same compound, the z-score in experiment [3] (setting [10]) was -1.31; in [3] (setting [11]), -1.4; in [3] (setting [12]), 1.15. Besides, in experiment [5], the fluorescence slope was -0.478 (inactive). Besides, the NADPH fluorescence slope in experiment [6] was -0.000227 (inactive). For the same compound, the slope in experiment [7] was 0.00481 (inactive). For the same compound, the outcome in [8] was inactive.

With `Cc1nn(-c2ccccc2)c2c1C(c1ccc(F)cc1F)C(C#N)=C(N)O2` (centres undefined), the cell count in [1] stood at 611. The inhibition in experiment [1] is -19.6% (inactive); in [2], 17.2% (inactive); in experiment [4] it was 19.1% (inactive); in experiment [9], 18.8% (inactive). This compound also registered a nuclei count in experiment [2] of 184%. The z-score is 0.29 in [3] (setting [10]), -0.619 in experiment [3] (setting [11]) and 0.392 in experiment [3] (setting [12]). Also, the fluorescence slope in [5] was -0.41 (inactive). Further, the NADPH fluorescence slope in [6] is -2.3e-05 (inactive). For the same compound, the slope in experiment [7] is 0.00636 (inactive). The call in [8] was inactive.

As for `CCOC(=O)CC1=NC(=O)CS1`, the cell count in experiment [1] worked out at 636. The inhibition was -20.6% (inactive) in experiment [1], -40.7% (inactive) in [2], -5.62% (inactive) in experiment [4] and 11.6% (inactive) in experiment [9]. The nuclei count in experiment [2] amounted to 179%. Besides, the z-score was -0.153 in [3] (setting [10]), -1.04 in experiment [3] (setting [11]) and 1.51 in [3] (setting [12]). Further, the fluorescence slope in experiment [5] is -0.455 (inactive). Also, in experiment [6], the NADPH fluorescence slope was -5.7e-05 (inactive). The slope in [7] was 0.00579 (inactive). Besides, the call in experiment [8] was inactive.

For the compound `COCCCn1c2nc3ccccc3nc2c2c(=O)n(CC3CCCO3)cnc21` (centres undefined), in experiment [1], the cell count came to 561. The inhibition in experiment [1] was -24.2% (inactive); in [2], -93.6% (inactive); in experiment [4], 2.92% (inactive); in [9], 9.15% (inactive). This compound gave a nuclei count in [2] of 148%. Moreover, the z-score is 0.117 in [3] (setting [10]), -0.113 in [3] (setting [11]) and -0.0537 in [3] (setting [12]). Further, the fluorescence slope in experiment [5] was -0.368 (inactive). Further, in experiment [6], the NADPH fluorescence slope is -1.9e-05 (inactive). Besides, in experiment [7], the slope is 0.00353 (inactive). Moreover, the compound was classed as inactive in experiment [8].

With `COc1cccc(Cn2c(NCC(C)C)nc3c2c(=O)n(C)c(=O)n3C)c1`, the cell count in experiment [1] was 341. In addition, the inhibition was 3.2% (inactive) in [1], -77.7% (inactive) in [2], -0.624% (inactive) in experiment [4] and -12.8% (inactive) in experiment [9]. Further, the nuclei count in experiment [2] was determined as 127%. The z-score was -0.509 in experiment [3] (setting [10]), 0.441 in experiment [3] (setting [11]) and 1.11 in experiment [3] (setting [12]). Besides, the fluorescence slope in experiment [5] was -0.385 (inactive). In addition, in [6], the NADPH fluorescence slope was 4.1e-05 (inactive). Moreover, in experiment [7], the slope was 0.00489 (inactive). Also, the result in experiment [8] was inactive.

For the compound `Cc1ccc(S(=O)(=O)/C(C#N)=C/c2c(N3CCN(C)CC3)nc3c(C)cccn3c2=O)cc1`, the cell count in [1] was determined as 485. Besides, the inhibition in experiment [1] was 3.3% (inactive); in experiment [2] it was 20% (inactive); in experiment [4], 20.3% (inactive); in experiment [9], -7.2% (inactive). In addition, the nuclei count in experiment [2] was 160%. In addition, the z-score was -0.459 in experiment [3] (setting [10]), 0.434 in experiment [3] (setting [11]) and 1.14 in experiment [3] (setting [12]). Besides, the fluorescence slope in experiment [5] is -0.382 (inactive). Moreover, the NADPH fluorescence slope in experiment [6] is -4.1e-05 (inactive). In experiment [7], the slope is 0.00164 (active). The compound was classed as inactive in experiment [8].

Broadly, the inhibition is the change of the read-out against control, counted positive when it falls.
